According to ChEMBL document CHEMBL1133753, “6-N-Acyltriciribine analogues: structure-activity relationship between acyl carbon chain length and activity against HIV-1” (J Med Chem, 2000):

What was measured:
[1] = Antiviral activity against HSV-1 was determined using BSC-1 cells by an enzyme-linked immunosorbent assay (ELISA); format: functional, cell-based; details: Cercopithecidae
[2] = tested on: CEM-SS; assay: Visual cytotoxicity was scored on CEM-SS cells; format: functional, cell-based; details: Homo sapiens
[3] = tested on: HFF; assay: Visual cytotoxicity was scored on uninfected HFF cells; format: functional, cell-based; details: Homo sapiens
[4] = tested on: HFF; assay: Antiviral activity against HCMV was determined by plaque reduction assay using HFF cells; format: functional, cell-based; details: Homo sapiens
[5] = (§1) Cytotoxicity measured as Inhibition of KB cell growth was assessed.; format: functional, cell-based; details: Homo sapiens
[6] = organism: Homo sapiens; assay: Intracellular phosphorylation (100 uM) in uninfected AA2 cells was studied, after 5 hrs of Incubation.; format: functional, cell-based
Summary of the method: (§2)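 Uninfected cells grown in suspension with compound at the stated extracellular concentration for 5 or 24 h. Cells pelleted and washed in cold Puck's saline with glucose. Nucleotides extracted with 0.6 N TCA on ice, neutralized with freon/0.5 M triethylamine, then separated by reverse-phase C18 HPLC (formic acid pH 2.5 to 50% methanol gradient), UV 254/290 nm; peaks identified by electrospray MS in a separate run. TCN-P quantified against standards and converted to μM using 1.9 pL/cell.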

[7] = tested on: CEM-SS; assay: Intracellular phosphorylation (10 uM) in uninfected CEM-SS cells was studied after 24 hrs of Incubation.; format: functional, cell-based; details: Homo sapiens; summary of the method: as §2
[8] = tested on: CEM-SS; assay: Intracellular phosphorylation (100 uM) studied, after 5 hrs of Incubation.; format: functional, cell-based; details: Homo sapiens; summary of the method: as §2
[9] = as §1; format: cell-based; details: Homo sapiens
Summary of the method: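 KB cells plated at 5000/well and incubated overnight at 37 °C. Compound added in triplicate at eight concentrations, then 48 h at 37 °C in CO₂ (two population doublings). Cells fixed with 95% ethanol, stained with 0.1% crystal violet, dye eluted with acidified ethanol and read at 570 nm. IC50 taken from linear regression of % inhibition vs log concentration.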

[10] = Antiviral activity was evaluated by RT (reverse transcriptase) activity in cells acutely infected with HIV-1
[11] = tested on: CEM-SS; assay: Intracellular phosphorylation (10 uM) in uninfected CEM-SS cells was studied; format: functional, cell-based; details: Homo sapiens; summary of the method: as §2
[12] = tested on: CEM-SS; assay: Intracellular phosphorylation (100 uM) in uninfected CEM-SS cells was studied after 24 hrs of Incubation.; format: functional, cell-based; details: Homo sapiens; summary of the method: as §2

Row | Structure (SMILES) | IC50 [1] [µM] | IC50 [10] [µM] | IC50 [2] [µM] | IC50 [3] [µM] | IC50 [4] [µM] | IC50 [5] [µM] | Concentration [6] [µM] | Concentration [7] [µM] | Concentration [8] [µM] | IC50 [9] [µM] | Concentration [11] [µM] | Concentration [12] [µM]
1 | CN1N=C(NC(=O)c2ccccc2)c2cn(C3O[C@H](CO)[C@@H](O)[C@H]3O)c3ncnc1c23 (some centres undefined) | > 100 | – | > 100 | > 100 | > 100 | > 100 | – | – | – | – | – | –
2 | CC(C)C(=O)NC1=NN(C)c2ncnc3c2c1cn3C1O[C@H](CO)[C@@H](O)[C@H]1O (some centres undefined) | > 100 | – | > 100 | > 100 | > 100 | > 100 | – | – | – | – | – | –
3 | CCCC(=O)NC1=NN(C)c2ncnc3c2c1cn3C1O[C@H](CO)[C@@H](O)[C@H]1O (some centres undefined) | > 100 | – | > 100 | 100 | 10 | 100 | – | – | – | – | – | –
4 | CCC(=O)NC1=NN(C)c2ncnc3c2c1cn3C1O[C@H](CO)[C@@H](O)[C@H]1O (some centres undefined) | > 100 | – | > 100 | 100 | 40 | – | – | – | – | > 100 | – | –
5 | CN1N=C(N)c2cn([C@@H]3O[C@H](COP(=O)(O)O)[C@@H](O)[C@H]3O)c3ncnc1c23 [TRICIRIBINE PHOSPHATE] | 20 | 0.04 | > 1 | – | – | 10 | – | – | – | – | – | –
6 | CC(=O)NC1=NN(C)c2ncnc3c2c1cn3C1O[C@H](CO)[C@@H](O)[C@H]1O (some centres undefined) | > 100 | – | > 100 | > 100 | > 100 | > 100 | – | – | – | – | – | –
7 | CCCCCC(=O)NC1=NN(C)c2ncnc3c2c1cn3C1O[C@H](CO)[C@@H](O)[C@H]1O (some centres undefined) | > 100 | – | 45 | 100 | 8.8 | 40 | – | – | – | – | – | –
8 | CN1N=C(NC(=O)C(C)(C)C)c2cn(C3O[C@H](CO)[C@@H](O)[C@H]3O)c3ncnc1c23 (some centres undefined) | > 100 | – | > 100 | > 100 | > 100 | > 100 | – | – | – | – | – | –

Continued, in another order:

Row | IC50 [1] [µM] | IC50 [10] [µM] | Structure (SMILES) | IC50 [2] [µM] | IC50 [3] [µM] | IC50 [4] [µM] | IC50 [5] [µM] | Concentration [6] [µM] | Concentration [7] [µM] | Concentration [8] [µM] | IC50 [9] [µM] | Concentration [11] [µM] | Concentration [12] [µM]
9 | 45 | – | CCCCCCCCCCCC(=O)NC1=NN(C)c2ncnc3c2c1cn3C1O[C@H](CO)[C@@H](O)[C@H]1O (some centres undefined) | 32 | 21 | 12 | 75 | – | – | – | – | – | –
10 | > 100 | – | CCCCCCCCCC(=O)NC1=NN(C)c2ncnc3c2c1cn3C1O[C@H](CO)[C@@H](O)[C@H]1O (some centres undefined) | 32 | 21 | 12 | 40 | – | – | – | – | – | –
11 | > 100 | – | CCCCCCCC(=O)NC1=NN(C)c2ncnc3c2c1cn3C1O[C@H](CO)[C@@H](O)[C@H]1O (some centres undefined) | 32 | 21 | 12 | 40 | – | – | – | – | – | –
12 | > 100 | – | CCCCCCC(=O)NC1=NN(C)c2ncnc3c2c1cn3C1O[C@H](CO)[C@@H](O)[C@H]1O (some centres undefined) | 32 | 32 | 11 | 30 | 48 | 225 | 850 | – | – | –
13 | > 100 | – | CCCCCCCCC(=O)NC1=NN(C)c2ncnc3c2c1cn3C1O[C@H](CO)[C@@H](O)[C@H]1O (some centres undefined) | 32 | 21 | 12 | 65 | – | – | – | – | 243 | –
14 | > 100 | – | CCCCC(=O)NC1=NN(C)c2ncnc3c2c1cn3C1O[C@H](CO)[C@@H](O)[C@H]1O (some centres undefined) | 32 | > 100 | 0.45 | 30 | – | – | – | – | – | 710
